Screening data (PubChem)
Shown are actives, neighbours in structure and some others; about 1.2% of the full set was active somewhere.
ARNT-TACC3 inh – disruptors of human ARNT/TACC3 interaction. Q9Y6A5. AlphaScreen His-ARNT PAS-B/GST-TACC3 binding, luminescence; TACC3 fragment carries E629A point mutation. inhibition, % at 9.99 µM. 390,000 tested, 0.66% active. AID 623870;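 active = mean inhibition of replicates at least 50% and at least half of replicates each reaching 50%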;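 note: 0% = complete ARNT plus TACC3 wells and 100% = ARNT alone without TACC3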
CAL PDZ FP-1 – blocks peptide binding to human CAL PDZ domain; 330,000 tested, 0.02% active; purified CAL PDZ, TMR-peptide fluorescence polarization, 1 h; Q9HD26; inhibition, % at 20 µM;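 active = highest replicate inhibition of at least 40%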;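 note: plate controls were DMSO neutral control wells for no effect and unlabeled competitor peptide control wells for full effect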
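System: purified tagged CAL PDZ domain construct (CerCALP). Schedule: 1 h incubation at room temperature before polarization reading. Medium: 25 mM sodium phosphate pH 7.4, 150 mM NaCl, TCEP, IgG, Thesit. Read-out: percent inhibition from loss of millipolarization. Measured by: FP readout, S and P plane fluorescence. Probe or stimulus: fluorescent TMR peptide probe.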
CAL PDZ FP-2 – CAL PDZ (human) peptide binding inhibition | purified CAL PDZ, TMR-peptide fluorescence polarization, 1 h | inhibition, % at 24.9 µM | 300,000 tested, 0.92% active;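 active = mean inhibition of at least 30% with at least half of replicates also reaching 30%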;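 note: 0% = DMSO neutral control and 100% = excess unlabeled competitor peptide PRC23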
ARNT Alpha ctr-1 – interferes with AlphaScreen signal, flagging false ARNT-TACC3 hits; His-ARNT PASB-GST AlphaScreen artifact counter-screen, luminescence; 1,200 tested, 50% active; AC50, µM (series often up to 68 µM), for inactives: at the highest dose activity change, negative = signal decrease; shares compounds with ARNT-TACC3 inh;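 active = every separate test run was called active for a drop in luminescence, with AC50 within twice the top valid dose, actives reach about 71 µM in these data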
ARNT Alpha ctr-2 – AlphaScreen artifact flagged for ARNT-TACC3 inhibitors; AID 720564; Dual-tagged His-ARNT PASB-GST AlphaScreen artifact counter-screen; 45 tested, 70% active; shares compounds with ARNT-TACC3 inh; AC50, µM;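 active = luminescence drop, with half-maximal potency fitted within twice the sample's top valid dose, cut at about 70 µM in these data; inactive = the rest, including signal moving the wrong way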
The depositor's hits bear a star; i = inactive; · = no result given; + = active, no number; [ ] = remark or other dose.

SMILES	ARNT-TACC3 inh	CAL PDZ FP-1	CAL PDZ FP-2	ARNT Alpha ctr-1	others
O=C(Nc1nc(-c2cccs2)cs1)c1ccco1	-1	-3	-3	·
COCCCNC(=O)c1cn(CCOC)c(=O)c2c1c1ccccc1n2C	1	-2	-1	·
O=C(N[C@H]1CC[C@H](CCn2cc(-c3ccccc3)nn2)O[C@@H]1CO)c1cnccn1	15	·	·	·
C[C@H](CO)N1C[C@H](C)[C@H](CN(C)C(=O)NC2CCCCC2)Oc2ccc(NC(=O)NC3CCCCC3)cc2C1=O	2	·	·	·
COc1ccccc1N1CCN(Cc2ccc(O)c3ncccc23)CC1	70*	0	·	2.8µM*
COC(=O)c1c(N)n(CCCN2CCOCC2)c2nc3ccccc3nc12	8	0	10	·
O=C(c1ccc(N2CCCC2=O)cc1)N1CCN(c2ccccc2O)CC1	7	-1	2	·
Cc1cccc(C)c1NC(=O)c1ccc([N+](=O)[O-])s1	5	-2	-7	·
O=C(Nc1nc(-c2ccncc2)cs1)c1ccco1	7	-2	5	·	ARNT Alpha ctr-2=i
O=C(C[C@H]1CC[C@@H]2NC[C@H](O)COC[C@H]2O1)NCc1ccc2c(c1)OCO2	-14	·	·	·
COc1ccc(/C(C)=N\NC(=O)CSc2nnc(C)s2)cc1	39*	0	-2	-10%
COc1ccc(Cc2nnc(NN)[nH]c2=O)cc1OC	+	-1	5	27µM*
C/C(=N\Nc1nc(N)cc(Cl)n1)c1ccc(Cl)c(Cl)c1	9	0	·	·
c1ccc(-c2cn(C[C@H]3CC[C@@H]([C@@H]4CC[C@H](Cn5cc(-c6ccccn6)nn5)O4)O3)nn2)nc1	66*	1	-1	11µM*
C[C@H]1CN([C@@H](C)CO)C(=O)c2cc(C#Cc3ccc(F)cc3)cnc2O[C@H]1CN(C)Cc1ccccn1	5	·	·	·
CC(C)C(=O)Nc1ccc2c(c1)C(=O)N(C)[C@H]1CC[C@H](CC(=O)N[C@H](C)c3ccccc3)O[C@H]1CO2	-12	·	·	·
Cc1ccc(C2CCN(C(=S)Nc3cccc(C)c3)C2)cc1 (stereo not given)	58*	0	12	-12%
N=C1SC(CC(=O)Nc2ccc([N+](=O)[O-])cc2)C(=O)N1c1ccccc1 (stereo not given)	-2	-2	·	·
c1ccc(-c2nnc(-c3ccccn3)nc2NC2CCCCC2)cc1	·	-4	2	·
COCc1cn(CC[C@@H]2CC[C@@H](NC(=O)Nc3c(C)noc3C)[C@H](CO)O2)nn1	-18	·	·	·
C[C@H](NC(=O)C[C@@H]1C=C[C@H](NC(=O)C2CCC2)[C@@H](CO)O1)c1ccccc1	1	·	·	·
CC=Cc1ccc2n(c1=O)C[C@H]1[C@H](CO)[C@@H](C(=O)N(C)C)N(CC3CCCCC3)[C@@H]21 (mixture of isomers)	6	·	·	·
Cc1ccc(S(=O)(=O)Nc2ccc3c(c2)CC(=O)N([C@@H](C)CO)C[C@@H](C)[C@H](CN(C)CC2CC2)O3)cc1	0	·	·	·
C[C@H](CO)N1C[C@H](C)[C@@H](CN(C)S(=O)(=O)c2ccc(Cl)cc2)Oc2c(NC(=O)c3nc4ccccc4s3)cccc2C1=O	-3	·	·	·
Cc1nnc(NC(=O)CSc2nnc(CNC(=O)c3ccc(F)cc3)o2)s1	46*	0	-2	-8%
SMILES	ARNT-TACC3 inh	CAL PDZ FP-1	CAL PDZ FP-2	ARNT Alpha ctr-1	others
O=C(O)CCCN1C(=O)/C(=C\c2ccco2)SC1=S	3	-1	-3	·
COCc1cn(CC[C@H]2CC[C@@H](NC(=O)c3ccccc3)[C@@H](CO)O2)nn1	-15	·	·	·
c1ccc(-c2nccc(-c3ccco3)n2)nc1	59*	0	5	57µM*
O=C1C(Cl)=C(NCCCN2CCOCC2)C(=O)c2ccccc21	15	0	-4	·
O=C(NCC1CC1)[C@H]1[C@H](CO)[C@H]2Cn3c(ccc(-c4ccncc4)c3=O)[C@@H]1N2CC1CC1	13	·	·	·
C[C@H]1CN([C@@H](C)CO)C(=O)c2cc(C#Cc3ccccc3F)cnc2O[C@H]1CN(C)C(=O)c1ccc2c(c1)OCO2	-2	·	·	·
O=C(C[C@H]1C[C@@H]2c3cc(NC(=O)NC4CCCC4)ccc3O[C@@H]2[C@@H](CO)O1)NCc1cc(F)ccc1F	3	·	·	·
O=C(Nc1ccc2c(c1)[C@@H]1C[C@H](CC(=O)N3CCOCC3)O[C@H](CO)[C@@H]1O2)NC1CCCCC1	-6	·	·	·
O=C(CSc1nnc(CNC(=O)c2cccs2)o1)Nc1ccc(Cl)cc1	-2	0	5	·
Cc1c(NC(=O)c2cccnc2C(=O)O)cccc1C(=O)O	34*	-2	-3	4%
COc1ccc(NC(=O)N(C)C[C@H]2Oc3ncc(C#C[C@@H](C)O)cc3C(=O)N([C@@H](C)CO)C[C@@H]2C)cc1	-3	·	·	·
CO[C@H]1CN(C)C(=O)c2ccc(NS(=O)(=O)c3ccccc3)cc2OC[C@@H](C)NC[C@@H]1C	-8	·	·	·
C[C@H](CO)N1C[C@H](C)[C@@H](CN(C)Cc2ccc(C(=O)O)cc2)OCCCC[C@H](C)Oc2ccc(NS(=O)(=O)c3ccc(F)cc3)cc2C1=O	-12	·	·	·
CCN(C(=O)COc1cccc2cccnc12)C1CCS(=O)(=O)C1 (stereo not given)	53*	-3	1	-11%
N[C@@H]1CC[C@@H](CCn2cc(-c3ccccn3)nn2)O[C@H]1CO	76*	·	·	3.8µM*
CC(=O)N(C)C[C@@H]1Oc2cc(-c3ccccc3)ccc2S(=O)(=O)N([C@H](C)CO)C[C@@H]1C	-13	·	·	·
COc1cccc(C2C(C(=O)c3ccco3)=C(O)C(=O)N2CCN(C)C)c1OC (stereo not given)	-1	-1	-3	·
O=C(Nc1ccc(Br)cn1)c1cccc(C(=O)Nc2ccc(Br)cn2)c1	+	-1	0	-1%
Oc1cc(NCCN2CCOCC2)cc2cccnc12	59*	1	0	11µM*
O=C(Nc1nc(-c2ccccn2)cs1)c1ccc(F)c(S(=O)(=O)N2CCOCC2)c1	68*	0	9	9µM*
C[C@@H]1CN([C@H](C)CO)S(=O)(=O)c2ccc(C3=CCCC3)cc2O[C@H]1CN(C)C(=O)C1CCC1	-5	·	·	·
C[C@H](CO)N1C[C@H](C)[C@H](CN(C)C(=O)c2cnccn2)Oc2ncc(-c3cccc(F)c3)cc2C1=O	-2	·	·	·
Cc1ccnc2nc(C(=O)Nc3nc(-c4ccccn4)cs3)nn12	66*	-1	-6	14µM*
CC1=NN(c2ccc([N+](=O)[O-])cc2)C(=O)/C1=C\N(C)C	5	-3	-3	·
Cc1ccc(O)c(CNc2cccc3cccnc23)c1	37	0	-1	·
O=C(C[C@H]1C=C[C@@H](NC(=O)Nc2ccc3c(c2)OCO3)[C@H](CO)O1)NCc1ccc(Cl)cc1	24*	·	·	-16%[42 µM]
